Several values for one entry are separate records, joined by “and”; a condition that tells them apart may be missing. Identical values can stand only once.
How the values were obtained:
Canis familiaris [1] = assay: Heart rate was determined by intraduodenal administration of two dosages of 3 mg/kg of (high dose) compound in anesthetized dogs. Value was reported for experiment 2; format: functional, Canis lupus familiaris
Method in brief: (§1)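 Anesthetized dogs given the compound intraduodenally, generally as two doses with the second a cumulative total (low/high). FRP and CT measured at 15, 30 and 45 min after dosing. HR and BP taken during nonpacing intervals. Values are percent change from control per animal. Activity criterion is FRP or CT prolonged ≥12%. Vehicle: 5% dextrose in water/tragacanth.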

Canis familiaris [2] = assay: Left ventricular refractory period was determined by intraduodenal administration of two dosages of 1 mg/kg of (low dose) compound in anesthetized dogs. Value was reported for experiment 3; format: functional, Canis lupus familiaris, Cardiac ventricle
Method in brief: (§2)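 Anesthetized dogs, usually given two intraduodenal doses, with the second dose cumulative (low/high). Left ventricular FRP and CT were determined at 15, 30 and 45 min after dosing. HR and BP were measured during nonpacing intervals. Values are % change from control at low/high dose, for individual animals. The vehicle-stability set used 5% dextrose in water/tragacanth (n = 8).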

Canis familiaris [3] = species: Canis familiaris; assay: In vitro electrophysiological evaluation in canine cardiac Purkinje fibres reported as % change for action potential duration at 0.1-100 uM concentration range; format: functional, Canis lupus familiaris, Purkinje fiber
Method in brief: (§3)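 Canine cardiac Purkinje fibres, intracellular microelectrode recording, paced at a basic cycle length of 1 s. APD95 and Vmax read simultaneously. Compound: 10 mM stock in deionized water, diluted into Tyrode's solution, tested over the stated concentration range. Each fibre used once as its own control. Result is % change from control, given at 10 µM or as the maximum with its concentration. M = <10% decrease or an increase in Vmax.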

Canis familiaris [4] = assay: Heart rate was determined by intraduodenal administration of two dosages of 10 mg/kg of (high dose) compound in anesthetized dogs. Value was reported for experiment 1; format: functional, Canis lupus familiaris
Method in brief: (§4)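 Anesthetized dogs; compound given intraduodenally, generally as two doses, the second a cumulative (high) dose. LV functional refractory period and conduction time measured 15, 30 and 45 min after dosing; heart rate and blood pressure measured during nonpacing intervals. Values are % change from control, given per individual animal. Active if FRP or CT prolonged by ≥12%.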

Canis familiaris [5] = species: Canis familiaris; assay: In vitro electrophysiological evaluation in canine cardiac ventricular muscle reported as % change for conduction time(CT) at 0.1-100 uM concentration range; format: functional, Canis lupus familiaris, Muscle tissue
Method in brief: (§5)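 Canine right ventricular/papillary muscle strips in oxygenated Tyrode's, extracellular extra-stimulus conduction-interval method. FRP and CT are read from conduction-interval curves before and during rising concentrations. Compound is a 10 mM aqueous stock diluted into Tyrode's. Each strip is used once as its own control. Readouts are percent change from control at 10 μM, plus the maximum change with its concentration.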

Canis familiaris [6] = species: Canis familiaris; assay: In vitro electrophysiological evaluation in canine cardiac Purkinje fibres reported as % change for action potential duration at 0.1-10 uM concentration range; format: functional, Canis lupus familiaris, Purkinje fiber; method in brief: as §3
Canis familiaris [7] = species: Canis familiaris; assay: In vitro electrophysiological evaluation in canine cardiac ventricular muscle reported as maximum % change for conduction time(CT) at 0.1-100 uM concentration range; format: functional, Canis lupus familiaris, Muscle tissue
Method in brief: (§6)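 Canine right ventricle and papillary muscle strips in oxygenated Tyrode's solution, fitted with stimulating and recording electrodes. The extra-stimulus conduction-interval method was adapted for in vitro use. FRP and CT were read from a conduction-interval curve before and after various compound concentrations, and expressed as percent change from control. Compounds were taken from 10 mM deionized-water stock into Tyrode's. Each strip was used once as its own control.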

Canis familiaris [8] = species: Canis familiaris; assay: In vitro electrophysiological evaluation in canine cardiac ventricular muscle reported as % change for conduction time(CT) at 0.1-100 uM concentration range; Minimal (<IO%increase or a decrease in CT); format: functional, Canis lupus familiaris, Muscle tissue
Canis familiaris [9] = species: Canis familiaris; assay: In vitro electrophysiological evaluation in canine cardiac Purkinje fibres reported as maximum percent change Vmax concentration range of 0.1-10 uM; format: functional; conditions: Canis lupus familiaris; Purkinje fiber
Method in brief: (§7)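 Canine cardiac Purkinje fibers, intracellular recording, paced at a basic cycle length of 1 s. APD95 and Vmax are recorded together across cumulative concentrations. Compound is a 10 mM aqueous stock diluted into Tyrode's solution. Each fiber is used once as its own control. Readouts are percent change from control at 10 μM, and the maximum change with the concentration where it occurred.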

Canis familiaris [10] = assay: Left ventricular refractory period was determined by intraduodenal administration of two dosages of 10 mg/kg of (high dose) compound in anesthetized dogs. Value was reported for experiment 1; format: functional, Canis lupus familiaris, Cardiac ventricle
Method in brief: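 Anesthetized dogs received two intraduodenal doses, the second cumulative (low dose/high dose). Left ventricular FRP and CT were measured 15, 30 and 45 min after dosing. Heart rate and mean blood pressure were taken during nonpacing intervals. Values are percent change from control. The vehicle was 5% dextrose in water/tragacanth. Activity was defined as ≥12% prolongation of FRP or CT.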

Canis familiaris [11] = species: Canis familiaris; assay: (§8) In vitro electrophysiological evaluation in canine cardiac ventricular muscle reported as % change for the functional refractory period (FRP) concentration range of 0.1-100 uM; set-up: species or system Canis lupus familiaris, Muscle tissue; method in brief: as §5
Canis familiaris [12] = species: Canis familiaris; assay: In vitro electrophysiological evaluation in canine cardiac ventricular muscle reported as maximum % change for conduction time(CT) at 0.1-100 uM concentration range; Minimal (<IO%increase or a decrease in CT); format: functional, Canis lupus familiaris, Muscle tissue; method in brief: as §6
Canis familiaris [13] = species: Canis familiaris; assay: In vitro electrophysiological evaluation in canine cardiac Purkinje fibres reported as percent change Vmax concentration range of 1-100 uM; format: functional; conditions: Canis lupus familiaris; Purkinje fiber; method in brief: as §7
Canis familiaris [14] = assay: Heart rate was determined by intraduodenal administration of two dosages of 1 mg/kg of (low dose) compound in anesthetized dogs. Value was reported for experiment 3; format: functional, Canis lupus familiaris; method in brief: as §1
Canis familiaris [15] = assay: Mean arterial blood pressure was determined by intraduodenal administration of two dosages of 3 mg/kg of (high dose) compound in anesthetized dogs. Value was reported for experiment 2; format: functional, Canis lupus familiaris; method in brief: as §2
Canis familiaris [16] = species: Canis familiaris; assay: In vitro electrophysiological evaluation in canine cardiac ventricular muscle reported as maximum % change for conduction time(CT) at 0.1-10 uM concentration range; Minimal (<IO%increase or a decrease in CT); format: functional, Canis lupus familiaris, Muscle tissue; method in brief: as §5
Canis familiaris [17] = species: Canis familiaris; assay: as §8; set-up: species or system Canis lupus familiaris, Muscle tissue; method in brief: as §6; remark: listed apart in the source
Canis familiaris [18] = assay: Mean arterial blood pressure was determined by intraduodenal administration of two dosages of 10 mg/kg of (high dose) compound in anesthetized dogs. Value was reported for experiment 3; format: functional, Canis lupus familiaris; method in brief: as §2
Canis familiaris [19] = assay: Mean arterial blood pressure was determined by intraduodenal administration of two dosages of 3 mg/kg of (high dose) compound in anesthetized dogs. Value was reported for experiment 3; format: functional, Canis lupus familiaris; method in brief: as §2
Canis familiaris [20] = assay: Left ventricular refractory period was determined by intraduodenal administration of two dosages (high/low) of 10 g/kg of compound in anesthetized dogs. Value was reported for experiment 3; format: functional, Canis lupus familiaris, Cardiac ventricle; conditions: in the assay text read “10 mg/kg” for “10 g/kg”; method in brief: as §2
Canis familiaris [21] = assay: Heart rate was determined by intraduodenal administration of two dosages of 10 mg/kg of (high dose) compound in anesthetized dogs. Value was reported for experiment 3; format: functional, Canis lupus familiaris; method in brief: as §1
Canis familiaris [22] = species: Canis familiaris; assay: In vitro electrophysiological evaluation in canine cardiac Purkinje fibres reported as % change for action potential duration at 0.01-100 uM concentration range; format: functional, Canis lupus familiaris, Purkinje fiber; method in brief: as §7
Canis familiaris [23] = species: Canis familiaris; assay: In vitro electrophysiological evaluation in canine cardiac Purkinje fibres reported as % change for action potential duration at 1-100 uM concentration range; format: functional, Canis lupus familiaris, Purkinje fiber; method in brief: as §7
Canis familiaris [24] = assay: Conduction time was determined by intraduodenal administration of two dosages of 3 mg/kg (high dose) of compound in anesthetized dogs. Value was reported for experiment 2; format: functional, Canis lupus familiaris; method in brief: as §1
Canis familiaris [25] = assay: Conduction time was determined by intraduodenal administration of two dosages of 3 mg/kg (low dose) of compound in anesthetized dogs. Value was reported for experiment 1; format: functional, Canis lupus familiaris; method in brief: as §4
Canis familiaris [26] = species: Canis familiaris; assay: In vitro electrophysiological evaluation in canine cardiac ventricular muscle reported as maximum % change for functional refractory period (FRP) at 0.1-100 uM concentration range; set-up: species or system Canis lupus familiaris, Muscle tissue

CCCCCCC[N+](CC)(CC)CCCCc1ccc(Cl)cc1.O=P([O-])(O)O [CLOFILIUM PHOSPHATE] was tested, and the HR (Canis familiaris [1]) was -6%, the “LV FRP” value (Canis familiaris [2]) was 4% and the APD95 (Canis familiaris [3]) was 48% and 46%. It also gave an HR (Canis familiaris [4]) of -24%, a CT (Canis familiaris [5]) of 11% and an APD95 (Canis familiaris [6]) of 52%. It also gave a CT (Canis familiaris [7]) of 19%, a CT (Canis familiaris [8]) of less than 10% and a Vmax (Canis familiaris [9]) of -11%. For the same molecule, the “LV FRP” value (Canis familiaris [10]) was 22%, the “FRP at 10microM” value (Canis familiaris [11]) was -3% and the CT (Canis familiaris [12]) was less than 10%. For the same molecule, the Vmax (Canis familiaris [13]) was -50% and -49%, the HR (Canis familiaris [14]) was -2% and the Mean blood pressure (Canis familiaris [15]) was -14%. The CT (Canis familiaris [16]) was less than 10%, the FRP (Canis familiaris [17]) was 11% and 5% and the Mean blood pressure (Canis familiaris [18]) was 4%. It also gave a Mean blood pressure (Canis familiaris [19]) of 0%, an L (Canis familiaris [20]) of 23% and an HR (Canis familiaris [21]) of -11%. The APD95 (Canis familiaris [22]) was 27% and 55%, the APD95 (Canis familiaris [23]) was 49% and 18% and the CT (Canis familiaris [24]) was -7%. The CT (Canis familiaris [25]) was -4% and the FRP (Canis familiaris [26]) was -3% and 14% and 7%.

— ChEMBL document CHEMBL1123566, “Synthesis and cardiac electrophysiological activity of 2- and 3-[(substituted phenyl)alkyl]quinuclidines. Structure-activity relationships” (1987)
